# Reference: article PMC2914325 (Nanomedicine (London, England), 2010)
# Legend:
# [1] = Absorption and fluorescence spectroscopy, quantum yield, TCSPC lifetime, TRES; format: physicochemical; details: for λem: 720 nm excitation; for τ (fluorescence lifetime): TCSPC, 773 nm excitation, 820 nm detection; for Φ (quantum yield): relative to ICG in DMSO
# [2] = Aggregation / stability of probes in solvents; format: physicochemical
# [3] = system: intradermal 4T1luc tumors in mouse ears; assay: High resolution noninvasive NIR imaging of intradermal ear tumors; format: in vivo, mouse (female balb/c); details: post-injection
# Method in brief: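 4T1luc cells (1×10^4) were implanted intradermally in each ear; n=3. From day 3, isoflurane-anaesthetised mice had glycerin-coated ears imaged at 800 nm (0.02 mm/pixel). Nanoparticles (0.10 mL, 4×10^13 particles/mL) or small-molecule probe (0.02 mL, 20 μM, 20% DMSO/water) were given i.v. by tail vein. Imaging was pre-, immediately post-, 4 h and 24 h post-injection, repeated days 8 and 15. Background-subtracted tumour ROI intensity was normalised to injected dose from vessel ROIs.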
# [4] = system: subcutaneous 4T1luc tumors; assay: Whole-body planar fluorescence reflectance imaging; format: in vivo, mouse (male NCR nude); details: 24 hours post-injection, i.v., subcutaneous 4T1luc tumor
# Method in brief: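 Tumours were 2×10^5 4T1luc cells s.c. in the right shoulder; n=3. Mice received i.v. 100 μl small-molecule probe (20 μM, 20% DMSO/water) or 150 μL nanoparticles. Planar NIR reflectance images (755±35 nm excitation, 830 nm emission, 60 s) were taken at 1, 4 and 24 h, with white-light/X-ray reference. Organs were then imaged ex vivo. ROI mean intensities were compared by Student's t-test (α = 0.05).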
# [5] = 20% DMSO/water, room temperature
Compound,"ε × 10^-3 ([1]; DMSO, room temperature) [M^-1 cm^-1]","λabs ([1]; DMSO, room temperature) [nm]","λem ([1]; DMSO, room temperature) [nm]",τ (fluorescence lifetime) ([1]; DMSO) [ns],Φ (quantum yield) ([1]; DMSO),aggregation ([2]; aqueous solutions),"λabs [1, 5] [nm]","λem [1, 5] [nm]",τ (fluorescence lifetime) ([1]; 20% DMSO/water) [ns],Φ (quantum yield) ([1]; 20% DMSO/water),time of peak tumor-to-normal contrast [3] [h],In vivo tumor contrast [4],stability in solvent ([2]; 20% DMSO/water)
CC1(C)C(/C=C/C=C/C=C/C=C2/N(CCC(=O)O)c3ccc4ccccc4c3C2(C)C)=[N+](CCC(=O)[O-])c2ccc3ccccc3c21 [cypate],224,790,817,0.97,0.12,form non-emissive aggregates,–,–,–,–,–,–,–
cypate-cRGDfK,–,–,–,–,–,–,790,804,0.24,0.036,4,1.32 +/- 0.13,stable
